A selection: hits, their analogues and other compounds. The true share with any hit is near 4.6%.
GPR7 antag = blocks human GPR7 receptor signaling. GPR7-expressing cells, fluorescence antagonist assay. AID 1861. inhibition, % at 4.4 µM. actives 1.1% (n = 290,000). P48145; in the data active = inhibition above about 16%, passing the limit was not always enough;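 note: cells stimulated with the agonist NPW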
OX1R antag-1 = blocks the human orexin 1 receptor | inhibition, % at 6.6 µM | actives 1.8% (n = 330,000) | OX1R-expressing cells, FRET antagonist read-out | O43613; in the data active = inhibition mostly above about 38%, no sharp cut-off; inactive = mostly below about 40%
Target sequence (O43613 whole entry, looked up): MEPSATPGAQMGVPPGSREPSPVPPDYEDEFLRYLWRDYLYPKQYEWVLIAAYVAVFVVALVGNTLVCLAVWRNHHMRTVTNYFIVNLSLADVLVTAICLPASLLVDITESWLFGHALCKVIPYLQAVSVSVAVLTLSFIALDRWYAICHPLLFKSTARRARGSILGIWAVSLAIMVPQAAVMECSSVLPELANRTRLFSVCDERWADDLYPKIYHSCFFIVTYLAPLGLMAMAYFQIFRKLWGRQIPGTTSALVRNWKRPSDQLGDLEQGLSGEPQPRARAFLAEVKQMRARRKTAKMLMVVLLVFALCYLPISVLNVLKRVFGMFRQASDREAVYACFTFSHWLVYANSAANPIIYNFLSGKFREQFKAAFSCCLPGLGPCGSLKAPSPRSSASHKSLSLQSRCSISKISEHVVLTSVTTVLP
OX1R antag-2 = antagonists of human orexin 1 receptor. O43613. CHO/OX1R cells, Fluo-8 calcium fluorescence, orexin A. inhibition, % at 5 µM. actives 0.43% (n = 330,000);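 active = inhibition above its plate's threshold, mean inhibition of all tested compounds on the plate plus 3 SD, cut at about 37% in these data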
TAAR1 agonist = human TAAR1 agonism; activation, % at 3 µM; CHO RD-HGA16 TAAR1, Fluo-8 calcium fluorescence; vehicle wells 0%, saturating PEA agonist 100%; actives 0.99% (n = 360,000); Q96RJ0;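 active = activation above the mean activation of all test compounds in the run plus 3 SD, cut at about 38% in these data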
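System: CHO-derived RD-HGA16 cells with stable Gα16 and human TAAR1 / Times: 17-24 h plating, Fluo-8 75 min 37 °C, 30 min RT / Technique: calcium-sensitive Fluo-8 signal, excitation 470-495, emission 515-575 nm / Measure: % activation relative to PEA EC100 response / Benchmarks: DMSO and PEA EC100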
CHO parental Ca = signal in parental CHO cells, OX1R antagonist counter-screen. inhibition, % at 5.6 µM. actives 0.63% (n = 330,000). parental CHO-K1, ATP-induced calcium, Fluo-8 fluorescence;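 active = inhibition above that plate's mean sample inhibition plus 3 SD, cut at about 26% in these data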
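Material: parental CHO cells / Compound: single nominal dose of 5.6 µM per compound / Signal: Fluo-8 fluorescence / Replicates: singlicate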
TAAR1 antag = human TAAR1 antagonism; CHO RD-HGA16 TAAR1, Fluo-8 calcium fluorescence, antagonist; inhibition, % at 3 µM; actives 1.5% (n = 360,000);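 active = inhibition above a per-plate cutoff, the mean inhibition of test compounds on that plate plus 3 SD, cut at about 49% in these data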
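Assay system: CHO-derived RD-HGA16 cells stably expressing human TAAR1 plus Gα16. Timing: 140 s kinetic read after compound, 140 s after agonist. Technique: kinetic Fluo-8 calcium fluorescence measurement. Measure: % inhibition of agonist calcium response.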
A number is an active result; 0 = inactive; - = no result shown; ! = not active in a repeat.

SMILES | GPR7 antag | OX1R antag-1 | OX1R antag-2 | TAAR1 agonist | CHO parental Ca | TAAR1 antag
COc1cccc(C(c2nnnn2-c2ccc3c(c2)OCCO3)N2CCC(n3c(=O)[nH]c4ccccc43)CC2)c1OC (stereo unspecified) | - | - | - | 50.8 | - | 78.8
Cc1c(N=Nc2c(O)n(C)c(=O)n(C)c2=O)c(=O)n(-c2ccccc2)n1C | 0 | 63.6 | 0 | 0 | 0 | 0
COC1=CC(=O)[C@]2(C=C1OC)OC[C@@H]1Oc3c(ccc4c3C=CC(C)(C)O4)C(=O)[C@@H]12 | - | 0 | 60 | 0 | 62 | 0
COC(=O)C1C(c2ccccc2)CC2CCC1N2C (stereo unspecified) | - | - | - | 0 | - | 0
CCCCCSc1cc(OC)c(CCN(C)C)cc1OC | 0 | 0 | 0 | 0 | 0 | 0
C[C@@H]1CNCCN1c1ccc(N2CC[C@H](O)C2)c(C#N)c1 | - | - | - | 0 | - | 0
c1ccc(CCN2CCC3CCNC3C2)cc1 (stereo unspecified) | - | - | - | 0 | - | 0
Cn1nc(-c2ccc(OCC(=O)N3CCN(Cc4ccccc4)CC3)cc2)c2ccccc2c1=O | 0 | 0 | 0 | 0 | 36! | 0
CN1CCN(c2c(C#N)c(C(F)(F)F)nn2C)CC1 | 0 | 0 | 0 | 0 | 0 | 0
O=C(C1CCCCC1)N1Cc2ccccc2-n2nncc2C1 | - | - | - | 0 | - | 0
O=C1NC(=O)C(CCc2ccncc2)(CCc2ccncc2)C(=O)N1CCc1ccccc1 | 0 | 0 | 0 | 0 | 0 | 0
COC(=O)C1=C(C(=O)OC)C2OC1c1cc3ccccc3cc12 | - | - | - | 0 | - | 58.2
CSCCC(c1nnnn1-c1ccc2c(c1)OCCO2)N1CCC(n2c(=O)[nH]c3ccccc32)CC1 (stereo unspecified) | - | - | - | 0 | - | 62.0
COc1cc2c(cc1OC)-c1c(OC)c(OC)c(OC)c3ccnc(c13)C2=O | 0 | 68 | 0 | - | 0 | -
Cc1ccc(-c2cc(-c3ccc(C)cc3)[n+](-c3ccccc3)c(-c3ccc(C)cc3)c2)cc1 | - | 0 | 91 | - | 71 | -
O=[N+]([O-])c1ccc(N2CCOCC2)c2c1no[n+]2[O-] | - | - | - | 0 | - | 0
C=C1C(O)[C@@H]2O[C@]3(CC[C@H](/C=C/C(C)[C@@H]4CC(C)=CC5(O[C@H](C[C@@](C)(O)C(=O)O)CCC5O)O4)O3)CC[C@H]2O[C@@H]1C(O)CC(C)[C@H]1OC2(CCCCO2)CCC1C (stereo partly specified) | - | 50 | 0 | - | 0 | -
Cc1ccc(-c2cc(-c3ccccc3)cc(-c3ccccc3)[n+]2-c2ccccc2)cc1 | - | 0 | 71 | 0 | 74 | 104
COC(=O)C1=C(c2ccc(OCc3ccccc3)cc2)C[C@@H]2CC[C@H]1N2C(=O)NCc1ccc(F)cc1 | - | - | - | 0 | - | 0
COc1cc(CNCCc2c[nH]c3ccccc23)cc(OC)c1OC | - | - | - | 0 | - | 0
O=C1NC(=O)C(CCc2ccncc2)(Cc2ccc3c(c2)OCO3)C(=O)N1CCc1ccccc1 (stereo unspecified) | 0 | 0 | 0 | 0 | 0 | 48.7
CCC(C)C1NC(=O)C(C(C)=O)=C1O (stereo unspecified) | - | 0 | 0 | 0 | 0 | 0
O=c1[nH]c2ccccc2n1C1CCN(C(c2ccccc2)c2nnnn2-c2ccc3c(c2)OCCO3)CC1 (stereo unspecified) | - | - | - | 0 | - | 62
C[C@]12CCC3C(CC[C@H]4C[C@H](O)CC[C@]34C)C1C[C@@H](O)[C@@H]2O (stereo partly specified) | - | 0 | 0 | 0 | 0 | 0
CCC(=NCc1ccc2c(c1)OCO2)c1c(O)n(C2CCCCC2)c(=O)[nH]c1=O | 0 | 0 | 0 | 0 | 26 | 0
SMILES | GPR7 antag | OX1R antag-1 | OX1R antag-2 | TAAR1 agonist | CHO parental Ca | TAAR1 antag
CN(CC1COc2ccccc2O1)c1nc(-c2cccnc2)nc2ccccc12 (stereo unspecified) | 0 | 73.7 | 0 | 0 | 0 | 0
c1ccc2oc(-c3ccc4c(c3)CNCc3cnnn3-4)cc2c1 | - | - | - | 0 | - | 0
CNCCCc1ccccc1 | 0 | 0 | 0 | 42.8 | 0 | 0
NCCc1ccc(OCc2ccccc2)c(OCc2ccccc2)c1 | - | 0 | 0 | 55.1 | 0 | 0
N=C1c2ccccc2CN1c1ccc(F)c([N+](=O)[O-])c1 | 0 | 0 | 0 | 0 | 0 | 0
O=C(C[N+]12CCC(CC1)C(OC(=O)c1ccccc1)C2)c1ccc([N+](=O)[O-])cc1 (stereo unspecified) | 0 | 70 | 0 | 0 | 0 | 0
CCC(=NCCO)c1c(O)n(C2CCCCC2)c(=O)[nH]c1=O | 0 | 0 | 0 | 0 | 0 | 0
COC(=O)C[C@]1(C(=O)OC)CN(C#N)N(c2ccc(Cl)cc2)C12c1ccccc1-c1ccccc12 | 24.0 | 0 | 0 | 0 | 0 | 0
COc1cc(OC)c(OC)cc1CNCCc1ccc(F)cc1 | 0 | - | - | 0 | - | 0
C=CCN1C[C@H](C)N(C(c2ccc(C(=O)N(CC)CC)cc2)c2cccc(OC)c2)CC1C (stereo partly specified) | - | - | - | 0 | - | 0
CN1CCc2cc3c(c4c2C1Cc1ccccc1-4)OCO3 (stereo unspecified) | 0 | 74.5 | 0 | 0 | 0 | 0
O=c1[nH]c2ccccc2n1C1CCN(C(c2nnnn2-c2ccc3c(c2)OCCO3)C2CC2)CC1 (stereo unspecified) | - | - | - | 0 | - | 62
Cc1cccc(C)c1-n1nnnc1C(C1CC1)N1CCC2(CC1)C(=O)NCN2c1ccccc1 (stereo unspecified) | - | - | - | 0 | - | 50
Cc1cccc(C)c1-n1nnnc1C(c1ccccc1)N1CCC2(CC1)C(=O)NCN2c1ccccc1 (stereo unspecified) | - | - | - | 0 | - | 0
CC[N+](C)(CC)CCCCOc1ccc2c(c1)C(=O)c1cc(OCCCC[N+](C)(CC)CC)ccc1-2 | 0 | 70.7 | 0 | 0 | 0 | 0
CC1=C(O)C(=O)C=C2C1=CC=C1C2(C)CCC2(C)C3CC(C)(C(=O)O)CCC3(C)CCC12C (stereo unspecified) | - | - | - | 41 | - | 74
OCCN1C2CCC1CC(O)(c1ccc(F)cc1)C2 (stereo unspecified) | 0 | 0 | 0 | 0 | 0 | 0
CCc1ccccc1NC(=O)N1C[C@H]2C[C@@H](C1)c1cccc(=O)n1C2 | 0 | 0 | 0 | 0 | 0 | 0
COc1ccc(NC(=S)NC(NC(=O)CF)C(Cl)(Cl)Cl)cc1[N+](=O)[O-] (stereo unspecified) | 0 | 0 | 0 | 0 | 0 | 0
CCc1nn2c(=O)c(F)c(N3CCNCC3)nc2s1 | - | - | - | 0 | - | 0
COc1ccc(-n2nnnc2C(c2ccccc2)N2CCC(n3c(=O)[nH]c4ccccc43)CC2)cc1 (stereo unspecified) | - | - | - | 0 | - | 67.3
C[C@]12C[C@H](O)[C@@H](O)CC1=CCC1C2CC[C@@]2(C)C1CC[C@@H]2O (stereo partly specified) | - | 0 | 0 | 0 | 0 | 0
O=c1[nH]c2ccccc2n1C1CCN(C(c2cccc3ccccc23)c2nnnn2Cc2ccccc2)CC1 (stereo unspecified) | - | - | - | 0 | - | 50.3
C[C@]12CCC3C(CC[C@H]4C[C@H](O)CC[C@]34C)C1C[C@H](O)[C@@H]2O (stereo partly specified) | - | 0 | 0 | 0 | 0 | 60.3
CC(C)(C)NC(=S)N1Cc2ccccc2-n2nncc2C1 | - | - | - | 0 | - | 0
CC(C)c1ccc(C2NCc3ccccc3-n3cccc32)cc1 (stereo unspecified) | 0 | - | - | 0 | - | 62.5
O=C(C[N+]12CCC(CC1)C(O)C2)c1ccc(Br)cc1 (stereo unspecified) | 0 | - | - | 0 | - | 0
